KCNQ1 block: blocks the human KCNQ1 potassium channel | P51787 | B-score at 10 µM | CHO-K1 KCNQ1, FluxOR thallium flux fluorescence; stronger effect = higher value | AID 2642 | actives 1.3% (n = 310,000);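 active = compounds whose thallium flux B-score, printed positive for inhibition, exceeds three library SD while starting fluorescence stays within three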;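 also: channel opened by potassium depolarization with thallium stimulus after 20 min compound exposure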
Target sequence (P51787 whole entry, looked up): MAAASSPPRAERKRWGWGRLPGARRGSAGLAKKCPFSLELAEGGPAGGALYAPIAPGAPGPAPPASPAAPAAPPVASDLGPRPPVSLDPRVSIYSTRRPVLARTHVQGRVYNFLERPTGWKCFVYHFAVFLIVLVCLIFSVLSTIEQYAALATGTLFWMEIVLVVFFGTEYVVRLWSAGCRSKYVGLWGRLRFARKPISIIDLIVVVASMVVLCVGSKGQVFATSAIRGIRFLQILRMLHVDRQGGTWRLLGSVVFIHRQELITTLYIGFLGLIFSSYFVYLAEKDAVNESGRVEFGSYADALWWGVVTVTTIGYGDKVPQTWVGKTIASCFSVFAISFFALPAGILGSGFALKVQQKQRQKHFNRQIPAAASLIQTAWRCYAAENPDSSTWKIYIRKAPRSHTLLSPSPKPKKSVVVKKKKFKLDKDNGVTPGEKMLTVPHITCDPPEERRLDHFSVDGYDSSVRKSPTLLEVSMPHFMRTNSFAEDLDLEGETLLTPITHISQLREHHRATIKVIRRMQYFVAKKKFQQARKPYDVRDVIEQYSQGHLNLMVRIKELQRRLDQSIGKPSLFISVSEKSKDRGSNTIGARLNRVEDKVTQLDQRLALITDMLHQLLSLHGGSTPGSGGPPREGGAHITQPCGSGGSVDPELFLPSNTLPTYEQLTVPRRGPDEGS
KCNQ1 pot: potentiates or activates the human KCNQ1 potassium channel | P51787 | CHO-K1 KCNQ1, thallium flux FluxOR fluorescence; stronger effect = higher value | B-score at 10 µM | actives 0.35% (n = 310,000);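 active = fluorescence ratio B-score, a plate-corrected score, at least three library SD, with initial intensity B-score within 5 SD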
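Assay system: CHO-K1 cells stably expressing KCNQ1; Medium: assay buffer with matched DMSO; Also added: K+/Tl+ depolarizing stimulus; Dosing: single dose; Timing: dye 90 min, compound 20 min, room temperature; Measured by: kinetic FluxOR thallium fluorescence, 10-s 1-Hz baseline, 110-s post-stimulus read; Read-out: peak-minus-minimum fluorescence over initial fluorescence, negative-control normalized, B-scored.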
hERG rescue: hERG (human) protection from proarrhythmic block | activation (rescue from dofetilide block), less the hit threshold, % at 10 µM | CHO-hERG, FluxOR thallium flux, dofetilide IC70 present | Q12809 | actives 0.51% (n = 310,000);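 active = activation above the mean of controls blocked by dofetilide plus 5 SD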;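 also: thallium influx through hERG after potassium depolarization seen as dye fluorescence rise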
KCNK3 block: human KCNK3 channel inhibition, primary screen; actives 0.84% (n = 340,000); CHO-KCNK3 thallium flux, FluxOR fluorescence; stronger effect = lower value; O14649; B-score at 10 µM;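 active = B-score under library mean minus 4 SD, starting fluorescence ratio at most library mean plus 5 SD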;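 also: more negative B-score means stronger inhibition of thallium flux through KCNK3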
Kir21 block: Kir2.1 (mouse) channel inhibition; P35561; HEK293-Kir2.1, FluxOR thallium flux fluorescence; stronger effect = lower value; B-score at 10 µM; actives 0.85% (n = 310,000); AID 1672;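 active = fluorescence ratio B-score at or below minus 3 SD of library scores, with starting-brightness B-score within 2 SD, cut at about -4.2 in these data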;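 also: channel flux triggered by added potassium and thallium sulfate stimulus; B-score of peak minus minimum fluorescence over baseline after thallium stimulus; more negative B-score means stronger Kir2.1 block with less thallium influx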
KCNK9 inh: inhibitors of human KCNK9 two-pore domain potassium channel | HEK293 KCNK9, FluxOR thallium flux fluorescence; stronger effect = lower value | B-score at 10 µM | actives 1.2% (n = 310,000) | AID 488922;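 active = ratio B-score over 3 SD below the library mean, with starting fluorescence within 5 SD of its mean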;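 also: negative B-score means less thallium flux so channel inhibition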
Numbers without * were called inactive; i = inactive; . = no result shown. Shown are actives, neighbours in structure and some others; about 3.7% of the full set was active somewhere.

SMILES	KCNQ1 block	KCNQ1 pot	hERG rescue	KCNK3 block	Kir21 block	KCNK9 inh
O=c1c(C(c2ccccc2)c2c(O)sc3ccccc3c2=O)c(O)sc2ccccc12	i	i	-9	i	2.5	-8.2*
CCN1CCN(Cc2ccc(NC(=O)c3cc(NC(=O)c4cncc(-c5cccs5)c4)cc(OC)c3)cc2C(F)(F)F)CC1	8*	i	-27	.	-0.03	i
Cc1cc(Cl)ccc1OCC(=O)Nc1ccccc1C(=O)N1CCOCC1	i	i	-12	i	-4.5*	i
CN(C)S(=O)(=O)c1cccc(NC(=S)Nc2cc(Cl)cc(Cl)c2)c1	7*	i	-24	i	-2.4	i
CN(C)S(=O)(=O)c1cccc(NC(=S)N/N=C/c2ccc(O)c(O)c2O)c1	i	i	-17	i	-5.4*	i
Cc1ccc(C)c(CN2CCNC2=O)c1	i	i	-8	i	-0.18	i
Cc1ccc(C(=O)N2CCCC(C(=O)c3cc(F)ccc3F)C2)s1 (stereo not drawn)	i	i	-8	i	-5*	i
C/C(=N\N=C(N)N)c1ccc(Cl)cc1Cl	i	i	-9	i	-7.2*	i
CN(C)CCC(Oc1ccccc1OCc1ccccc1)c1ccccc1 (stereo not drawn)	i	i	-8	i	-4.6*	i
COc1cccc(/C=N/NC(=O)C(=O)N/N=C/c2cccc(OC)c2O)c1O	.	.	.	i	.	.
O=C(CSc1nnc(C2CC2)n1-c1ccccc1)N1CCNC1=O	.	.	.	i	.	.
COc1ccc(C(=O)C2CCCN(Cc3cccn3-c3ccccn3)C2)cc1F (stereo not drawn)	i	i	-29	i	-0.86	i
O=C1C=CC(=O)c2c(O)c(N3CCN(CCO)CC3)c(Cl)c(O)c21	.	.	.	-11*	.	.
CC(=O)N1c2ccccc2S(=O)(=O)c2c1ccc1ccccc21	.	.	.	i	.	.
CCCCN(C(=O)CCn1c(=O)oc2ccccc21)c1ccccc1	i	i	-9	i	-8.2*	i
O=C1N(Cc2ccc(F)cc2)CCN1c1ccc(F)cc1	i	19*	-14	i	-0.45	i
COc1cc(OC)nc(Oc2ccc(N)c(C)c2)n1	i	i	-12	i	0.5	i
CCN(CC)S(=O)(=O)c1ccc(OC)c(NC(=O)C2CC(=O)N(c3ccc4c(c3)OCCO4)C2)c1 (stereo not drawn)	i	i	-10	i	0.15	i
CCC(=NN=C(CC)c1ccccc1O)c1ccccc1O	.	.	.	-9.9*	.	.
Cc1cc(C)c(C)c(S(=O)(=O)N2CCN(c3ccccn3)CC2)c1C	i	i	-9	i	-0.38	i
COc1ccc(CCNC(=O)CCS(=O)(=O)c2ccc3nc(C)sc3c2)cc1OC	i	i	-14	i	0.94	i
O=C(NCCN1CCN(Cc2ccccc2)CC1)Nc1cc(Cl)cc(Cl)c1	6*	i	-24	i	-0.7	i
c1ccc(N2CCN(c3nc(-c4cccs4)nc4ccccc34)CC2)cc1	i	i	-17	i	-0.23	-14*
CC1CCN(Cc2c(C(=O)N/N=C/c3ccc(C(C)C)cc3)nnn2-c2nonc2N)CC1	i	i	-13	i	0.19	i
CCOC(=O)C1=C(C)NC(C)=C(C(=O)OCC)C1c1ccccc1/C=C/C(=O)OC(C)(C)C	8*	i	-10	.	0.27	i
SMILES	KCNQ1 block	KCNQ1 pot	hERG rescue	KCNK3 block	Kir21 block	KCNK9 inh
Cc1onc(-c2ccccc2Cl)c1C(=O)Nc1nnc(-c2ccc(F)cc2)s1	i	i	-8	i	0.81	i
Cc1ccc(NC(=O)c2ccccc2NS(=O)(=O)c2ccc(Cl)s2)cc1S(=O)(=O)N1CCOCC1	6*	i	-22	i	-0.19	i
COc1ccc(/C=C/C(=O)Nc2ccccc2C(=O)O)cc1	i	i	32*	i	0.28	i
Fc1ccc(OCc2nc(-c3ccc(Br)o3)no2)c(F)c1	i	i	-7	i	-0.18	i
CCOc1cc(CNC2CCCC2)c(Cl)cc1OCC(=O)Nc1ccccc1	i	i	-7	i	-4.5*	i
COc1ccccc1NC(=O)COC(=O)COc1cccc2c1OC(C)(C)C2	i	i	-14	i	-0.85	i
Cc1ccc(C)c2[nH]c(=O)c(CN(Cc3ccco3)S(=O)(=O)c3ccc4c(c3)OCCO4)cc12	6*	i	-15	i	-0.25	i
O=C(/C=C/c1cccc(Br)c1)NC1CCN(Cc2ccccc2)CC1	i	i	-9	i	-5.8*	i
N=c1n(CCN2CCCCC2)c2ccccc2n1CC(O)COc1ccccc1 (stereo not drawn)	i	i	-5	i	-3.2	i
COc1ccc(NC(=O)CSc2nc3nc(-c4cccs4)cc(C(F)(F)F)c3c(=O)[nH]2)c(OC)c1	9*	i	-5	i	0.12	i
COc1ccc(CNC(=O)CSc2cc(=O)n(C)c3ccccc23)cc1	i	i	-7	i	-0.61	i
COc1ccc(-c2cn3cc(C(=O)NN)ccc3n2)cc1	i	i	5.2*	i	0.74	i
CCc1ccc(OCC(=O)Nc2ccc3c(c2)OCCO3)cc1	i	i	-3	i	-4.7*	i
Cc1c(N2C(=O)/C(=C/C3CC=CCC3)SC2=S)c(=O)n(-c2ccccc2)n1C (stereo not drawn)	i	i	-1	i	0.12	i
O=C(NNC(=O)C1CCC1)c1cccc(Cl)c1	.	.	.	i	.	.
CCCn1nc(C(=O)N2CCN(S(=O)(=O)c3ccc(C)c(C)c3)CC2)c2ccccc2c1=O	.	.	.	-9.5*	.	.
COc1ccc(OCCNC(=O)Nc2cc(F)c(F)cc2Cl)cc1	i	i	1	i	-1.2	i
O=C(NNC(=O)c1ccncc1)NC1CCCCC1	i	i	8.7*	i	-0.23	i
COCCN(C(=O)COC(=O)CCCOc1ccccc1)c1c(N)n(Cc2ccccc2)c(=O)[nH]c1=O	i	i	-7	i	1.6	i
COc1ccc(CN2C(=O)c3ccccc3C(/C=N/OCc3ccc(Cl)cc3)C2=O)cc1 (stereo not drawn)	7*	i	-13	i	-0.49	i
c1ccc(CN2C3=NCCN3c3ccccc32)cc1	i	i	-6	i	-1.4	i
Cc1nn(C)c(C)c1/C=N/O	i	i	0	i	1.8	i
CCCCOc1ccccc1NC(=O)Cn1c(-c2nonc2N)nc2ccccc21	i	i	-9	-8.8*	-0.93	i
CSCC[C@H](NC(=O)Nc1ccc(Oc2ccccc2)cc1)C(=O)O	i	i	-9	i	-1.9	i
O=C(Nc1nc2n(n1)C(c1ccc(Cl)cc1)CC(c1ccc(Cl)cc1)N2)c1ccco1 (stereo not drawn)	i	i	-10	.	-0.04	-7.7*

Compound activity as filed in PubChem.
